# Test system: MCF7
# Test: Anticancer activity against human MCF7 cells assessed as cell growth at 10^-5 M after 48 hrs by SRB assay
# Format: functional
# Conditions: MCF7, 48 h, read-out: Activity
# In short: (§1)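 NCI-60 single-dose screen at one concentration. Cells grown in RPMI 1640 with 5% FBS and 2 mM L-glutamine, plated at 5000–40,000 cells/well, and pre-incubated 24 h at 37 °C in 5% CO2 before DMSO-dissolved drug was added. Cells fixed with TCA, SRB-stained, absorbance read at 515 nm. Percent growth calculated against time-zero and untreated control plates.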
row,SMILES,growth at 10 µM [%]
1,COc1cccc(-c2nc3sccn3c2-c2ccnc(NCCNC(=O)Nc3ccccc3)n2)c1,96.2

# Test system: CCRF-CEM
# Test: Anticancer activity against human CCRF-CEM cells assessed as cell growth at 10^-5 M after 48 hrs by SRB assay
# Format: functional
# Conditions: read-out: Activity
# In short: as §1
row,SMILES,growth at 10 µM [%]
1,COc1cccc(-c2nc3sccn3c2-c2ccnc(NCCNC(=O)Nc3ccccc3)n2)c1,44.4

# Test system: U-251
# Test: Anticancer activity against human U251 cells assessed as cell growth at 10^-5 M after 48 hrs by SRB assay
# Format: functional
# Conditions: U-251, 48 h, read-out: Activity
# In short: (§2)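 NCI-60 single-dose screen: cells in RPMI 1640 with 5% FBS and 2 mM L-glutamine, plated at 5000–40,000 cells/well by doubling time, and preincubated 24 h at 37 °C. Compound given at one concentration from DMSO stock. Cells TCA-fixed and SRB-stained, absorbance at 515 nm. Percent growth relative to time-zero and untreated controls; inhibition % = 100 − growth %.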
row,SMILES,growth at 10 µM [%]
1,COc1cccc(-c2nc3sccn3c2-c2ccnc(NCCNC(=O)Nc3ccccc3)n2)c1,108

# Test system: Malme-3M
# Test: Anticancer activity against human MALME-3M cells assessed as cell growth at 10^-5 M after 48 hrs by SRB assay
# Format: functional
# Conditions: read-out: Activity
# In short: as §1
row,SMILES,growth at 10 µM [%]
1,COc1cccc(-c2nc3sccn3c2-c2ccnc(NCCNC(=O)Nc3ccccc3)n2)c1,112

# Test system: ACHN
# Test: Anticancer activity against human ACHN cells assessed as cell growth at 10^-5 M after 48 hrs by SRB assay
# Format: functional
# Conditions: read-out: Activity
# In short: as §1
row,SMILES,growth at 10 µM [%]
1,COc1cccc(-c2nc3sccn3c2-c2ccnc(NCCNC(=O)Nc3ccccc3)n2)c1,95.5

# Test system: EKVX
# Test: Anticancer activity against human EKVX cells assessed as cell growth at 10^-5 M after 48 hrs by SRB assay
# Format: functional
# Conditions: read-out: Activity
# In short: as §1
row,SMILES,growth at 10 µM [%]
1,COc1cccc(-c2nc3sccn3c2-c2ccnc(NCCNC(=O)Nc3ccccc3)n2)c1,113

# Test system: BT-549
# Test: Anticancer activity against human BT549 cells assessed as cell growth at 10^-5 M after 48 hrs by SRB assay
# Format: functional
# Conditions: BT-549, 48 h, read-out: Activity
# In short: as §1
row,SMILES,growth at 10 µM [%]
1,COc1cccc(-c2nc3sccn3c2-c2ccnc(NCCNC(=O)Nc3ccccc3)n2)c1,96

# Test system: A498
# Test: Anticancer activity against human A498 cells assessed as cell growth at 10^-5 M after 48 hrs by SRB assay
# Format: functional
# Conditions: A498, 48 h, read-out: Activity
# In short: as §1
row,SMILES,growth at 10 µM [%]
1,COc1cccc(-c2nc3sccn3c2-c2ccnc(NCCNC(=O)Nc3ccccc3)n2)c1,103

# Test system: NCI-H522
# Test: Anticancer activity against human NCI-H522 cells assessed as cell growth at 10^-5 M after 48 hrs by SRB assay
# Format: functional
# Conditions: NCI-H522, 48 h, read-out: Activity
row,SMILES,growth at 10 µM [%]
1,COc1cccc(-c2nc3sccn3c2-c2ccnc(NCCNC(=O)Nc3ccccc3)n2)c1,82.7

# Test system: 786-0
# Test: Anticancer activity against human 786-0 cells assessed as cell growth at 10^-5 M after 48 hrs by SRB assay
# Format: functional
# Conditions: 786-0, 48 h, read-out: Activity
# In short: as §1
row,SMILES,growth at 10 µM [%]
1,COc1cccc(-c2nc3sccn3c2-c2ccnc(NCCNC(=O)Nc3ccccc3)n2)c1,96.8

# Test system: NCI-H226
# Test: Anticancer activity against human NCI-H226 cells assessed as cell growth at 10^-5 M after 48 hrs by SRB assay
# Format: functional
# Conditions: NCI-H226, 48 h, read-out: Activity
row,SMILES,growth at 10 µM [%]
1,COc1cccc(-c2nc3sccn3c2-c2ccnc(NCCNC(=O)Nc3ccccc3)n2)c1,109

# Test system: SK-MEL-2
# Test: Anticancer activity against human SK-MEL-2 cells assessed as cell growth at 10^-5 M after 48 hrs by SRB assay
# Format: functional
# Conditions: SK-MEL-2, 48 h, read-out: Activity
row,SMILES,growth at 10 µM [%]
1,COc1cccc(-c2nc3sccn3c2-c2ccnc(NCCNC(=O)Nc3ccccc3)n2)c1,99.9

# Test system: SF-268
# Test: Anticancer activity against human SF268 cells assessed as cell growth at 10^-5 M after 48 hrs by SRB assay
# Format: functional
# Conditions: SF-268, 48 h, read-out: Activity
row,SMILES,growth at 10 µM [%]
1,COc1cccc(-c2nc3sccn3c2-c2ccnc(NCCNC(=O)Nc3ccccc3)n2)c1,103

# Test system: RPMI-8226
# Test: Anticancer activity against human RPMI8226 cells assessed as cell growth at 10^-5 M after 48 hrs by SRB assay
# Format: functional
# Conditions: RPMI-8226, 48 h, read-out: Activity
row,SMILES,growth at 10 µM [%]
1,COc1cccc(-c2nc3sccn3c2-c2ccnc(NCCNC(=O)Nc3ccccc3)n2)c1,55.5

# Test system: MDA-MB-231
# Test: Anticancer activity against human MDA-MB-231 cells assessed as cell growth at 10^-5 M after 48 hrs by SRB assay
# Format: functional
# Conditions: MDA-MB-231, 48 h, read-out: Activity
# In short: as §1
row,SMILES,growth at 10 µM [%]
1,COc1cccc(-c2nc3sccn3c2-c2ccnc(NCCNC(=O)Nc3ccccc3)n2)c1,103

# Test system: SF-539
# Test: Anticancer activity against human SF539 cells assessed as cell growth at 10^-5 M after 48 hrs by SRB assay
# Format: functional
# Conditions: SF-539, 48 h, read-out: Activity
row,SMILES,growth at 10 µM [%]
1,COc1cccc(-c2nc3sccn3c2-c2ccnc(NCCNC(=O)Nc3ccccc3)n2)c1,43.8

# Test system: OVCAR-8
# Test: Anticancer activity against human OVCAR8 cells assessed as cell growth at 10^-5 M after 48 hrs by SRB assay
# Format: functional
# Conditions: OVCAR-8, 48 h, read-out: Activity
row,SMILES,growth at 10 µM [%]
1,COc1cccc(-c2nc3sccn3c2-c2ccnc(NCCNC(=O)Nc3ccccc3)n2)c1,74.7

# Test system: OVCAR-5
# Test: Anticancer activity against human OVCAR5 cells assessed as cell growth at 10^-5 M after 48 hrs by SRB assay
# Format: functional
# Conditions: OVCAR-5, 48 h, read-out: Activity
row,SMILES,growth at 10 µM [%]
1,COc1cccc(-c2nc3sccn3c2-c2ccnc(NCCNC(=O)Nc3ccccc3)n2)c1,126

# Test system: HOP-92
# Test: Anticancer activity against human HOP92 cells assessed as cell growth at 10^-5 M after 48 hrs by SRB assay
# Format: functional
# Conditions: HOP-92, 48 h, read-out: Activity
# In short: as §1
row,SMILES,growth at 10 µM [%]
1,COc1cccc(-c2nc3sccn3c2-c2ccnc(NCCNC(=O)Nc3ccccc3)n2)c1,70.9

# Test system: UO-31
# Test: Anticancer activity against human UO31 cells assessed as cell growth at 10^-5 M after 48 hrs by SRB assay
# Format: functional
# Conditions: UO-31, 48 h, read-out: Activity
# In short: as §2
row,SMILES,growth at 10 µM [%]
1,COc1cccc(-c2nc3sccn3c2-c2ccnc(NCCNC(=O)Nc3ccccc3)n2)c1,76.1

# Test system: NCI-H322M
# Test: Anticancer activity against human NCI-H322M cells assessed as cell growth at 10^-5 M after 48 hrs by SRB assay
# Format: functional
# Conditions: read-out: Activity
row,SMILES,growth at 10 µM [%]
1,COc1cccc(-c2nc3sccn3c2-c2ccnc(NCCNC(=O)Nc3ccccc3)n2)c1,108

# Test system: OVCAR-3
# Test: Anticancer activity against human OVCAR3 cells assessed as cell growth at 10^-5 M after 48 hrs by SRB assay
# Format: functional
# Conditions: OVCAR-3, 48 h, read-out: Activity
row,SMILES,growth at 10 µM [%]
1,COc1cccc(-c2nc3sccn3c2-c2ccnc(NCCNC(=O)Nc3ccccc3)n2)c1,109

# Test system: KM12
# Test: Anticancer activity against human KM12 cells assessed as cell growth at 10^-5 M after 48 hrs by SRB assay
# Format: functional
# Conditions: KM12, 48 h, read-out: Activity
# In short: as §1
row,SMILES,growth at 10 µM [%]
1,COc1cccc(-c2nc3sccn3c2-c2ccnc(NCCNC(=O)Nc3ccccc3)n2)c1,92

# Test system: SNB-75
# Test: Anticancer activity against human SNB75 cells assessed as cell growth at 10^-5 M after 48 hrs by SRB assay
# Format: functional
# Conditions: SNB-75, 48 h, read-out: Activity
# In short: as §2
row,SMILES,growth at 10 µM [%]
1,COc1cccc(-c2nc3sccn3c2-c2ccnc(NCCNC(=O)Nc3ccccc3)n2)c1,90.8

# Test system: DU-145
# Test: Anticancer activity against human DU145 cells assessed as cell growth at 10^-5 M after 48 hrs by SRB assay
# Format: functional
# Conditions: DU-145, 48 h, read-out: Activity
# In short: as §1
row,SMILES,growth at 10 µM [%]
1,COc1cccc(-c2nc3sccn3c2-c2ccnc(NCCNC(=O)Nc3ccccc3)n2)c1,102

# Test system: LOX IMVI
# Test: Anticancer activity against human LOXIMVI cells assessed as cell growth at 10^-5 M after 48 hrs by SRB assay
# Format: functional
# Conditions: read-out: Activity
# In short: as §1
row,SMILES,growth at 10 µM [%]
1,COc1cccc(-c2nc3sccn3c2-c2ccnc(NCCNC(=O)Nc3ccccc3)n2)c1,102

# Test system: HOP-62
# Test: Anticancer activity against human HOP62 cells assessed as cell growth at 10^-5 M after 48 hrs by SRB assay
# Format: functional
# Conditions: HOP-62, 48 h, read-out: Activity
# In short: as §1
row,SMILES,growth at 10 µM [%]
1,COc1cccc(-c2nc3sccn3c2-c2ccnc(NCCNC(=O)Nc3ccccc3)n2)c1,129

# Test system: T47D
# Test: Anticancer activity against human T47D cells assessed as cell growth at 10^-5 M after 48 hrs by SRB assay
# Format: functional
# Conditions: read-out: Activity
# In short: as §2
row,SMILES,growth at 10 µM [%]
1,COc1cccc(-c2nc3sccn3c2-c2ccnc(NCCNC(=O)Nc3ccccc3)n2)c1,82.5

# Test system: HCT-116
# Test: Anticancer activity against human HCT116 cells assessed as cell growth at 10^-5 M after 48 hrs by SRB assay
# Format: functional
# Conditions: HCT-116, 48 h, read-out: Activity
# In short: as §1
row,SMILES,growth at 10 µM [%]
1,COc1cccc(-c2nc3sccn3c2-c2ccnc(NCCNC(=O)Nc3ccccc3)n2)c1,52.9

# Test system: HT-29
# Test: Anticancer activity against human HT-29 cells assessed as cell growth at 10^-5 M after 48 hrs by SRB assay
# Format: functional
# Conditions: HT-29, 48 h, read-out: Activity
# In short: as §1
row,SMILES,growth at 10 µM [%]
1,COc1cccc(-c2nc3sccn3c2-c2ccnc(NCCNC(=O)Nc3ccccc3)n2)c1,87.5

# Test system: NCI-H23
# Test: Anticancer activity against human NCI-H23 cells assessed as cell growth at 10^-5 M after 48 hrs by SRB assay
# Format: functional
# Conditions: NCI-H23, 48 h, read-out: Activity
row,SMILES,growth at 10 µM [%]
1,COc1cccc(-c2nc3sccn3c2-c2ccnc(NCCNC(=O)Nc3ccccc3)n2)c1,111

# Test system: HCT-15
# Test: Anticancer activity against human HCT15 cells assessed as cell growth at 10^-5 M after 48 hrs by SRB assay
# Format: functional
# Conditions: HCT-15, 48 h, read-out: Activity
# In short: as §1
row,SMILES,growth at 10 µM [%]
1,COc1cccc(-c2nc3sccn3c2-c2ccnc(NCCNC(=O)Nc3ccccc3)n2)c1,87.8

# Test system: SK-OV-3
# Test: Anticancer activity against human SKOV3 cells assessed as cell growth at 10^-5 M after 48 hrs by SRB assay
# Format: functional
# Conditions: SK-OV-3, 48 h, read-out: Activity
row,SMILES,growth at 10 µM [%]
1,COc1cccc(-c2nc3sccn3c2-c2ccnc(NCCNC(=O)Nc3ccccc3)n2)c1,99

# From ChEMBL document CHEMBL1914423, “New imidazo[2,1-b]thiazole derivatives: synthesis, in vitro anticancer evaluation, and in silico studies” (Eur J Med Chem, 2011)
